Test results as given in ChEMBL document CHEMBL4002598, “Fusaric acid and analogues as Gram-negative bacterial quorum sensing inhibitors” (Eur J Med Chem, 2017).
Active and inactive are the calls of the source. No cut-off for these calls is given here.

What was measured:
Pseudomonas aeruginosa = assay: Inhibition of LasR-dependent quorum sensing activity in Pseudomonas aeruginosa harboring reporter plasmid lasB-GFP assessed as reduction in GFP expression up to 100 ug/ml measured every 15 mins for 14 hrs by fluorescence assay
How it was run: (§1)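 P. aeruginosa lasB-gfp and rhlA-gfp reporters, grown 16 h at 37 °C with shaking, then diluted to OD450 0.1 in BT minimal medium (10% A10, 0.5% glucose, 0.5% Casamino Acids). No added signal molecule. Fluorescence at 485/535 nm and growth monitored every 15 min for 14 h at 34 °C. Concentrations up to 100 µg/ml.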

[1] = molecular target: T1, HTH-type quorum-sensing regulator RhlR (Pseudomonas aeruginosa (strain ATCC 15692 / PAO1 / 1C / PRS 101 / LMG12228)) (UniProt P54292); assay: Inhibition of RhlR-dependent quorum sensing activity in Pseudomonas aeruginosa harboring reporter plasmid rhlA-gfp assessed as reduction in GFP expression up to 100 ug/ml measured every 15 mins for 14 hrs by fluorescence assay; how it was run: as §1
T1 sequence (whole entry): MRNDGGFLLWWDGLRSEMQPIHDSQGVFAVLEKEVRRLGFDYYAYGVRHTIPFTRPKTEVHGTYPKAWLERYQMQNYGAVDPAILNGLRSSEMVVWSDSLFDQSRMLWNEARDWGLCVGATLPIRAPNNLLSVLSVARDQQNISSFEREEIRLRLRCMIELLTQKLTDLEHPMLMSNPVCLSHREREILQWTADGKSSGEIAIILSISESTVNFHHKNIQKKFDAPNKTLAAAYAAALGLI

Saccharomyces cerevisiae = assay: Inhibition of yeast Pma1 at 100 uM preincubated for 30 mins by spectrophotometric method
How it was run: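 Pma1 purified from Saccharomyces cerevisiae plasma membrane, 0.5 µg per reaction. Enzyme preincubated 30 min at room temperature with 100 µM compound. Reaction buffer: 5 mM ATP, 10 mM MgSO4, 50 mM KNO3, 5 mM NaN3, 3.5 mM molybdate, 20 mM MES-KOH pH 5.9. Run 30 min, then stopped with acidic molybdate/ascorbate/SDS. Released phosphate read at 860 nm after arsenite-citrate treatment (Baginski method).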

Escherichia coli [2] = assay: Inhibition of LuxR-dependent quorum sensing activity in Escherichia coli harboring reporter plasmid LuxI-GFP assessed as reduction in 3-oxo-C6-HSL-induced GFP expression at 3.1 ug/ml measured every 15 mins for 14 hrs by fluorescence assay
How it was run: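 E. coli luxI-gfp monitor: overnight culture 16 h, 37 °C, 180 rpm, diluted to OD450 0.1 in BT minimal medium with 10% A10, 0.5% glucose, 0.5% Casamino Acids. Signal 3-oxo-C6-HSL at 10 nM final. GFP read at ex 485/em 535 nm and OD450 every 15 min, 14 h, 34 °C. Triplicate, 2-fold dilutions from 100 μg/ml.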

Escherichia coli [3] = assay: Growth inhibition of Escherichia coli at 3.13 ug/ml
How it was run: (§2)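 E. coli luxI-gfp reporter: overnight culture 16 h, 37 °C, 180 rpm, diluted to OD450 0.1 in BT minimal medium with 10% A10, 0.5% glucose, 0.5% Casamino Acids. 3-oxo-C6-HSL at 10 nM final. Growth read as OD450 every 15 min over 14 h at 34 °C alongside GFP. Triplicate, 2-fold dilutions from 100 μg/ml.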

Escherichia coli [4] = assay: Growth inhibition of Escherichia coli at 6.2 to 100 ug/ml; how it was run: as §2

With CCCCc1ccc(C(=O)O)nc1 [FUSARIC ACID] the inhibition (Pseudomonas aeruginosa) was “inactive”, the inhibition [1] was “inactive” and the inhibition (Saccharomyces cerevisiae) was “inactive”. For the same molecule, the inhibition (Escherichia coli [2]) was “Active”, the “growth inhibition (GI)” value (Escherichia coli [3]) was “Non-Toxic” and the “growth inhibition (GI)” value (Escherichia coli [4]) was “Toxic”.
